Measured values as given in ChEMBL document CHEMBL3875169, “Synthesis, in vitro anticancer and antibacterial activities and in silico studies of new 4-substituted 1,2,3-triazole-coumarin hybrids” (Eur J Med Chem, 2016).
≈ marks a conversion by molar mass, not a printed value.

Columns and labels:
[1] = Growth inhibition of human A549 cells after 72 hrs by MTT assay; format: functional, cell-based; conditions: A549, 72 h
In short: (§1)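 Monolayers in DMEM with 10% FBS, 2 mM L-glutamine and penicillin/streptomycin, 37 °C, 5% CO2; 5000 cells/well seeded day 0. Compounds added as five 10-fold dilutions (0.01–100 µM), DMSO ≤0.1%, for 72 h. MTT absorbance converted to percentage growth (NIH formulas); IC50 by linear regression between bracketing concentrations, highest concentration reported with ">" when not reached. Quadruplicate points, three experiments.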

[2] = Growth inhibition of human CFPAC-1 cells after 72 hrs by MTT assay; format: functional, cell-based; conditions: CFPAC-1, 72 h; in short: as §1
[3] = Growth inhibition of human HeLa cells after 72 hrs by MTT assay; format: functional, cell-based; in short: as §1
[4] = Growth inhibition of human SW620 cells after 72 hrs by MTT assay; format: functional, cell-based; conditions: SW-620, 72 h; in short: as §1
[5] = Growth inhibition of human HepG2 cells after 72 hrs by MTT assay; format: functional, cell-based; conditions: HepG2, 72 h; in short: as §1
[6] = tested on: Acinetobacter baumannii; assay: Antibacterial activity against Acinetobacter baumannii ATCC 19606 after 16 to 20 hrs by broth microdilution method; format: functional
In short: (§2)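 Broth microdilution per CLSI in cation (Ca2+, Mg2+)-adjusted Mueller-Hinton broth; compounds in serial two-fold dilutions, 256–0.25 µg/mL; direct colony suspension inoculum, final 5 x 10^5 CFU/mL; 35 ± 2 °C, 16–20 h, ambient air. MIC is the lowest concentration completely inhibiting visible growth versus growth control; with trailing, endpoint read at ≥80% growth reduction. E. coli ATCC 25922 and P. aeruginosa ATCC 27853 served as QC.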

[7] = tested on: Escherichia coli; assay: Antibacterial activity against Escherichia coli ATCC 25925 after 16 to 20 hrs by broth microdilution method; format: functional; conditions: read-out: MIC=>80; in short: as §2
[8] = tested on: Staphylococcus aureus; assay: Antibacterial activity against Staphylococcus aureus ATCC 25923 after 16 to 20 hrs by broth microdilution method; format: functional; in short: as §2
[9] = tested on: Enterococcus faecalis; assay: Antibacterial activity against Enterococcus faecalis after 16 to 20 hrs by broth microdilution method; format: functional; in short: as §2
[10] = tested on: Klebsiella pneumoniae; assay: Antibacterial activity against ESBL-producing Klebsiella pneumoniae ATCC 27736 after 16 to 20 hrs by broth microdilution method; format: functional; in short: as §2
[11] = tested on: Pseudomonas aeruginosa; assay: Antibacterial activity against Pseudomonas aeruginosa ATCC 27853 after 16 to 20 hrs by broth microdilution method; format: functional; in short: as §2
[12] = Growth inhibition of human WI38 cells after 72 hrs by MTT assay; format: cell-based; conditions: WI-38, 72 h; in short: as §1

Compound: O=c1cc(Cn2cc(CCO)nn2)c2ccc(O)cc2o1
- IC50 [1]: 90.3 µM
- IC50 [2]: > 100 µM
- IC50 [3]: > 100 µM
- IC50 [4]: > 100 µM
- IC50 [5]: > 100 µM

Compound: O=C(O)c1cn(C2CC2)c2cc(N3CCNCC3)c(F)cc2c1=O [CIPROFLOXACIN]
- MIC80 [6]: < 0.125 µg/mL
- MIC [7]: < 0.125 µg/mL
- MIC80 [8]: 0.25 µg/mL (≈ 0.754 µM)
- MIC80 [9]: 0.5 µg/mL (≈ 1.51 µM)
- MIC80 [10]: > 256 µg/mL
- MIC80 [11]: < 0.125 µg/mL

Compound: O=c1cc(Cn2cc(CCCO)nn2)c2ccc(O)cc2o1
- IC50 [1]: 96.2 µM
- IC50 [2]: > 100 µM
- IC50 [3]: 90.2 µM
- IC50 [4]: > 100 µM
- IC50 [5]: > 100 µM

Compound: O=c1cc(Cn2cc(CSC(=S)N3CCNCC3)nn2)c2ccc(O)cc2o1
- IC50 [1]: 96 µM
- MIC80 [6]: > 256 µg/mL
- IC50 [2]: > 100 µM
- IC50 [3]: > 100 µM
- MIC [7]: > 256 µg/mL
- MIC80 [8]: > 256 µg/mL
- MIC80 [9]: 16 µg/mL (≈ 38.3 µM)
- MIC80 [10]: > 256 µg/mL
- IC50 [4]: > 100 µM
- IC50 [5]: > 100 µM
- IC50 [12]: > 100 µM
- MIC80 [11]: > 256 µg/mL

Compound: CCCCc1ccc(-c2cn(Cc3cc(=O)oc4cc(O)ccc34)nn2)cc1
- IC50 [1]: 13.8 µM
- MIC80 [6]: > 256 µg/mL
- IC50 [2]: 69.8 µM
- IC50 [3]: 39 µM
- MIC [7]: > 256 µg/mL
- MIC80 [8]: > 256 µg/mL
- MIC80 [9]: 64 µg/mL (≈ 170 µM)
- MIC80 [10]: > 256 µg/mL
- IC50 [4]: 49.2 µM
- IC50 [5]: 48.4 µM
- MIC80 [11]: > 256 µg/mL

Compound: CCCCCc1ccc(-c2cn(Cc3cc(=O)oc4cc(O)ccc34)nn2)cc1
- IC50 [1]: 13.7 µM
- MIC80 [6]: > 256 µg/mL
- IC50 [2]: 50.4 µM
- IC50 [3]: 24.6 µM
- MIC [7]: > 256 µg/mL
- MIC80 [8]: > 256 µg/mL
- MIC80 [9]: 8 µg/mL (≈ 20.5 µM)
- MIC80 [10]: > 256 µg/mL
- IC50 [4]: 39.6 µM
- IC50 [5]: 27.3 µM
- MIC80 [11]: > 256 µg/mL

Compound: CCCC1CCC(c2ccc(-c3cn(Cc4cc(=O)oc5cc(O)ccc45)nn3)cc2)CC1 (centres undefined)
- IC50 [1]: 41 µM
- MIC80 [6]: > 256 µg/mL
- IC50 [2]: 52.8 µM
- IC50 [3]: 34.3 µM
- MIC [7]: > 256 µg/mL
- MIC80 [8]: > 256 µg/mL
- MIC80 [9]: 64 µg/mL (≈ 144 µM)
- MIC80 [10]: > 256 µg/mL
- IC50 [4]: 37.5 µM
- IC50 [5]: 30.4 µM
- IC50 [12]: 7.91 µM
- MIC80 [11]: > 256 µg/mL

Compound: Cc1ccc2c(Cn3cc(CNc4ccc(-c5nc6ccc(C)cc6s5)cc4)nn3)cc(=O)oc2c1
- IC50 [1]: 46.2 µM
- IC50 [2]: 34.9 µM
- IC50 [3]: 51.4 µM
- IC50 [4]: ≥ 100 µM
- IC50 [5]: 94.7 µM

Compound: O=c1cc(Cn2cc(CSC(=S)N3CCOCC3)nn2)c2ccc(O)cc2o1
- IC50 [1]: 70.2 µM
- MIC80 [6]: > 256 µg/mL
- IC50 [2]: 56.3 µM
- IC50 [3]: 40.8 µM
- MIC [7]: > 256 µg/mL
- MIC80 [8]: > 256 µg/mL
- MIC80 [9]: 32 µg/mL (≈ 76.5 µM)
- MIC80 [10]: > 256 µg/mL
- IC50 [4]: ≥ 100 µM
- IC50 [5]: 99.4 µM
- IC50 [12]: 59.1 µM
- MIC80 [11]: > 256 µg/mL

Compound: O=c1cc(Cn2cc(CCCCl)nn2)c2ccc(O)cc2o1
- IC50 [1]: 30.1 µM
- IC50 [2]: 75.8 µM
- IC50 [3]: 49.6 µM
- IC50 [4]: 59.8 µM
- IC50 [5]: > 100 µM

Compound: CCCCCCc1cn(Cc2cc(=O)oc3cc(O)ccc23)nn1
- IC50 [1]: 66.2 µM
- IC50 [2]: > 100 µM
- IC50 [3]: 59 µM
- IC50 [4]: > 100 µM
- IC50 [5]: 61.6 µM
- IC50 [12]: 58.5 µM

Compound: O=c1cc(Cn2cc(CCCCO)nn2)c2ccc(O)cc2o1
- IC50 [1]: > 100 µM
- IC50 [2]: > 100 µM
- IC50 [3]: > 100 µM
- IC50 [4]: > 100 µM
- IC50 [5]: > 100 µM

Compound: O=c1cc(Cn2cc(-c3ccc(Br)cc3)nn2)c2ccc(O)cc2o1
- IC50 [1]: 32.3 µM
- MIC80 [6]: > 256 µg/mL
- IC50 [2]: 52.9 µM
- IC50 [3]: 40.2 µM
- MIC [7]: > 256 µg/mL
- MIC80 [8]: > 256 µg/mL
- MIC80 [9]: 256 µg/mL (≈ 643 µM)
- MIC80 [10]: > 256 µg/mL
- IC50 [4]: 97.7 µM
- IC50 [5]: 61.1 µM
- MIC80 [11]: > 256 µg/mL

Compound: CC(C)(C)OC(=O)N1CCN(C(=S)SCc2cn(Cc3cc(=O)oc4cc(O)ccc34)nn2)CC1
- IC50 [1]: 35.4 µM
- IC50 [2]: 88.5 µM
- IC50 [3]: 48 µM
- IC50 [4]: > 100 µM
- IC50 [5]: 56.9 µM
- IC50 [12]: 2.82 µM

Compound: CCCCCCc1ccc(-c2cn(Cc3cc(=O)oc4cc(O)ccc34)nn2)cc1
- IC50 [1]: 8.87 µM
- MIC80 [6]: > 256 µg/mL
- IC50 [2]: > 100 µM
- IC50 [3]: 8.73 µM
- MIC [7]: > 256 µg/mL
- MIC80 [8]: > 256 µg/mL
- MIC80 [9]: 16 µg/mL (≈ 39.7 µM)
- MIC80 [10]: > 256 µg/mL
- IC50 [4]: 36.8 µM
- IC50 [5]: 9.16 µM
- IC50 [12]: 14 µM
- MIC80 [11]: > 256 µg/mL

Compound: O=c1cc(Cn2cc(CNS(=O)(=O)c3ccc(F)cc3Cl)nn2)c2ccc(O)cc2o1
- IC50 [1]: 91.9 µM
- MIC80 [6]: > 256 µg/mL
- IC50 [2]: > 100 µM
- IC50 [3]: 74.9 µM
- MIC [7]: > 256 µg/mL
- MIC80 [8]: > 256 µg/mL
- MIC80 [9]: 32 µg/mL (≈ 68.8 µM)
- MIC80 [10]: > 256 µg/mL
- IC50 [4]: > 100 µM
- IC50 [5]: 74.8 µM
- IC50 [12]: 1.45 µM
- MIC80 [11]: > 256 µg/mL

Compound: Cc1ccc2nc(-c3ccc(NCc4cn(Cc5cc(=O)oc6cc(O)ccc56)nn4)cc3)sc2c1
- IC50 [1]: 16.2 µM
- IC50 [2]: 10.5 µM
- IC50 [3]: 7.26 µM
- IC50 [4]: 90 µM
- IC50 [5]: 52.8 µM

Compound: O=c1cc(Cn2cc(CNS(=O)(=O)c3ccc(Cl)cc3)nn2)c2ccc(O)cc2o1
- IC50 [1]: 47.9 µM
- IC50 [2]: 81.9 µM
- IC50 [3]: 58.5 µM
- IC50 [4]: > 100 µM
- IC50 [5]: 31.4 µM
- IC50 [12]: 0.82 µM

Compound: CC(C)(O/N=C(\C(=O)N[C@@H]1C(=O)N2C(C(=O)[O-])=C(C[n+]3ccccc3)CS[C@H]12)c1csc(N)n1)C(=O)O [CEFTAZIDIME]
- MIC80 [6]: 16 µg/mL (≈ 29.3 µM)
- MIC [7]: 0.5 µg/mL (≈ 0.915 µM)
- MIC80 [8]: 64 µg/mL (≈ 117 µM)
- MIC80 [9]: 256 µg/mL (≈ 468 µM)
- MIC80 [10]: > 256 µg/mL
- MIC80 [11]: 4 µg/mL (≈ 7.32 µM)

Compound: Cn1c(-c2cn(Cc3cc(=O)oc4cc(O)ccc34)nn2)nc2ccccc21
- IC50 [1]: > 100 µM
- IC50 [2]: 76.5 µM
- IC50 [3]: 49.1 µM
- IC50 [4]: > 100 µM
- IC50 [5]: 70.7 µM

Compound: CC(C)(C)c1cn(Cc2cc(=O)oc3cc(O)ccc23)nn1
- IC50 [1]: 67.6 µM
- MIC80 [6]: > 256 µg/mL
- IC50 [2]: > 100 µM
- IC50 [3]: 81.1 µM
- MIC [7]: > 256 µg/mL
- MIC80 [8]: > 256 µg/mL
- MIC80 [9]: 128 µg/mL (≈ 428 µM)
- MIC80 [10]: > 256 µg/mL
- IC50 [4]: > 100 µM
- IC50 [5]: > 100 µM
- MIC80 [11]: > 256 µg/mL

Compound: CC(O)c1cn(Cc2cc(=O)oc3cc(O)ccc23)nn1 (centres undefined)
- IC50 [1]: > 100 µM
- IC50 [2]: > 100 µM
- IC50 [3]: > 100 µM
- IC50 [4]: > 100 µM
- IC50 [5]: > 100 µM

Compound: O=c1cc(Cn2cc(C3CC3)nn2)c2ccc(O)cc2o1
- IC50 [1]: 91.7 µM
- IC50 [2]: > 100 µM
- IC50 [3]: > 100 µM
- IC50 [4]: > 100 µM
- IC50 [5]: > 100 µM
